Drawing on ChEMBL document CHEMBL1157717, “Design, synthesis and biological evaluation of 6-(benzyloxy)-4-methylquinolin-2(1H)-one derivatives as PDE3 inhibitors” (Bioorg Med Chem, 2010), this text covers IC50, Ratio IC50 and Activity for eleven compounds.

Assay [1] deals with T1, cGMP-inhibited 3',5'-cyclic phosphodiesterase 3A (Homo sapiens, UniProt Q14432). Nature of the assay: Inhibition of human PDE3A by fluorescence microplate reader. The procedure, abridged:
(§1)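 IMAP fluorescence-polarization PDE assay: 1 ng PDE3A or PDE3B, 100 nM FAM-cAMP in IMAP reaction buffer, 60 min at room temperature. Binding reagent (1:600) added for a further 60 min at room temperature. Read at ex 485/em 528 nm, in duplicate. % activity is normalised to the no-enzyme and maximum-FP values. IC50 comes from a sigmoidal fit over 0.01–100 μM.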

In assay [2] the target is T2, cGMP-inhibited 3',5'-cyclic phosphodiesterase 3B (Homo sapiens, UniProt Q13370). Nature of the assay: Inhibition of human PDE3B by fluorescence microplate reader. In a few lines:
as §1
Target sequence in this assay (Q13370 whole entry): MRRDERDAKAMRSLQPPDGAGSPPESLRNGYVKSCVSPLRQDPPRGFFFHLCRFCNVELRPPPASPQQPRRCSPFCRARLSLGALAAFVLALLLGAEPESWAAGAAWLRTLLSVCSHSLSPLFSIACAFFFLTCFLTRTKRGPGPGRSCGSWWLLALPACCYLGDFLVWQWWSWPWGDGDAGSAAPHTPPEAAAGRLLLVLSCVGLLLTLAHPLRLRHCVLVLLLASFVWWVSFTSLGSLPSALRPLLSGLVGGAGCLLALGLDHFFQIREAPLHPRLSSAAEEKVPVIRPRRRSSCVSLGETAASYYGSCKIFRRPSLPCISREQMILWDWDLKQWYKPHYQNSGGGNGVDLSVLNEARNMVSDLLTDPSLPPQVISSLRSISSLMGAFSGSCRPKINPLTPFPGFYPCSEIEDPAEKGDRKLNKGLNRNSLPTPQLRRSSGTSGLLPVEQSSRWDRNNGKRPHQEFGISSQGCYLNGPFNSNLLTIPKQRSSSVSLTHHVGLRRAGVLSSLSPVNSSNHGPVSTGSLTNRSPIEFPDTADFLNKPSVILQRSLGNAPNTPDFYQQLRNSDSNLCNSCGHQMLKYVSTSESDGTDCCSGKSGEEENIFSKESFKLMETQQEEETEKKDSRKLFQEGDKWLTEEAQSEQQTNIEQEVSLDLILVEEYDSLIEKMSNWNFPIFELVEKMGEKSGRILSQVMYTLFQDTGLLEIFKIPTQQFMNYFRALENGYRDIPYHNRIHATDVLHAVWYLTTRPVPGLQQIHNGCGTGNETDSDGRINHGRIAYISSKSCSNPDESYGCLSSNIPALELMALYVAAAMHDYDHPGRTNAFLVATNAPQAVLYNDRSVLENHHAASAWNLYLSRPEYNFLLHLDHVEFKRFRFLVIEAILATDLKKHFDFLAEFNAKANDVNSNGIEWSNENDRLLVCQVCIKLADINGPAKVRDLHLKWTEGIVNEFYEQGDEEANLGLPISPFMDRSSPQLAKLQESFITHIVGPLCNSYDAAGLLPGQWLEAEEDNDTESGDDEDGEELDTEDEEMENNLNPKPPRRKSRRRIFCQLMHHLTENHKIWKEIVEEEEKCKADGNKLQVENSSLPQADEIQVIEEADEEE

In assay [3] the target is T1, cGMP-inhibited 3',5'-cyclic phosphodiesterase 3A. Nature of the assay: Ratio of IC50 for vesnarinone to IC50 for drug against human PDE3A by fluorescence microplate reader.
For assay [4], the target named is T2, cGMP-inhibited 3',5'-cyclic phosphodiesterase 3B. In words: Ratio of IC50 for vesnarinone to IC50 for drug against human PDE3B by fluorescence microplate reader.
Target sequence in this assay (Q13370 whole entry, looked up): as the sequence (Q13370 whole entry) above
A short description of assay [5]: Positive inotropic activity in isolated reserpine-treated Wistar rat whole atrium assessed as contraction at 1 uM (Rvb=100+/-3%). It is filed as functional, Cardiac atrium. The procedure, abridged:
(§2)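 Male Wistar rats (250–350 g) received reserpine 5 mg/kg ip 24 h before thiopental anaesthesia. Whole atria were mounted in Krebs–Henseleit gassed with 95% O2/5% CO2, 35–37 °C, pH 7.35–7.45, under about 0.5 g resting tension with 40–50 min equilibration. Only tyramine (1.5 μM)-unresponsive preparations were used. Compounds were added cumulatively (1–100 μM), with isometric force and rate recorded. Values are mean ± SEM, six atria.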

A short description of assay [6]: Positive inotropic activity in isolated reserpine-treated Wistar rat whole atrium assessed as contraction at 10 uM (Rvb=100+/-3%). In kind it is functional, Cardiac atrium. The procedure, abridged:
as §2

Assay [7] can be described thus: Positive inotropic activity in isolated reserpine-treated Wistar rat whole atrium assessed as contraction at 100 uM (Rvb=100+/-3%). It is filed as functional, Cardiac atrium. In a few lines:
as §2

Assay [8] in a line: Positive inotropic activity in isolated reserpine-treated Wistar rat whole atrium assessed as heart rate at 10 uM (Rvb=100+/-2%). In kind it is functional, Cardiac atrium. In a few lines:
as §2

Assay [9] is described as follows: Positive inotropic activity in isolated reserpine-treated Wistar rat whole atrium assessed as heart rate at 100 uM (Rvb=100+/-2%). It is filed as functional, Cardiac atrium. The procedure, abridged:
as §2

In assay [10] the target is T1, cGMP-inhibited 3',5'-cyclic phosphodiesterase 3A. Nature of the assay: Ratio of IC50 for vesnarinone to IC50 for drug against human PDE3A by fluorescence microplate reader.
In assay [11] the target is T2, cGMP-inhibited 3',5'-cyclic phosphodiesterase 3B. In words: Ratio of IC50 for vesnarinone to IC50 for drug against human PDE3B by fluorescence microplate reader.
Target sequence in this assay (Q13370 whole entry, looked up): as the sequence (Q13370 whole entry) above
A short description of assay [12]: Positive inotropic activity in isolated reserpine-treated Wistar rat whole atrium assessed as contraction at 1 uM (Rvb=100+/-4%). In kind it is functional, Cardiac atrium. The procedure, abridged: as §2
The nature of assay [13]: Positive inotropic activity in isolated reserpine-treated Wistar rat whole atrium assessed as contraction at 10 uM (Rvb=100+/-4%). It is filed as functional, Cardiac atrium. In a few lines:
as §2

Assay [14] can be described thus: Positive inotropic activity in isolated reserpine-treated Wistar rat whole atrium assessed as contraction at 100 uM (Rvb=100+/-4%). It is filed as functional, Cardiac atrium. In a few lines: as §2
Assay [15] can be described thus: Positive inotropic activity in isolated reserpine-treated Wistar rat whole atrium assessed as heart rate at 1 uM (Rvb=100+/-3%). In kind it is functional, Cardiac atrium. In a few lines: as §2
Assay [16] in a line: Positive inotropic activity in isolated reserpine-treated Wistar rat whole atrium assessed as heart rate at 10 uM (Rvb=100+/-3%). In kind it is functional, Cardiac atrium. The procedure, abridged:
as §2

A short description of assay [17]: Positive inotropic activity in isolated reserpine-treated Wistar rat whole atrium assessed as heart rate at 100 uM (Rvb=100+/-3%). In kind it is functional, Cardiac atrium. The procedure, abridged:
as §2

T1 sequence (Q14432 whole entry): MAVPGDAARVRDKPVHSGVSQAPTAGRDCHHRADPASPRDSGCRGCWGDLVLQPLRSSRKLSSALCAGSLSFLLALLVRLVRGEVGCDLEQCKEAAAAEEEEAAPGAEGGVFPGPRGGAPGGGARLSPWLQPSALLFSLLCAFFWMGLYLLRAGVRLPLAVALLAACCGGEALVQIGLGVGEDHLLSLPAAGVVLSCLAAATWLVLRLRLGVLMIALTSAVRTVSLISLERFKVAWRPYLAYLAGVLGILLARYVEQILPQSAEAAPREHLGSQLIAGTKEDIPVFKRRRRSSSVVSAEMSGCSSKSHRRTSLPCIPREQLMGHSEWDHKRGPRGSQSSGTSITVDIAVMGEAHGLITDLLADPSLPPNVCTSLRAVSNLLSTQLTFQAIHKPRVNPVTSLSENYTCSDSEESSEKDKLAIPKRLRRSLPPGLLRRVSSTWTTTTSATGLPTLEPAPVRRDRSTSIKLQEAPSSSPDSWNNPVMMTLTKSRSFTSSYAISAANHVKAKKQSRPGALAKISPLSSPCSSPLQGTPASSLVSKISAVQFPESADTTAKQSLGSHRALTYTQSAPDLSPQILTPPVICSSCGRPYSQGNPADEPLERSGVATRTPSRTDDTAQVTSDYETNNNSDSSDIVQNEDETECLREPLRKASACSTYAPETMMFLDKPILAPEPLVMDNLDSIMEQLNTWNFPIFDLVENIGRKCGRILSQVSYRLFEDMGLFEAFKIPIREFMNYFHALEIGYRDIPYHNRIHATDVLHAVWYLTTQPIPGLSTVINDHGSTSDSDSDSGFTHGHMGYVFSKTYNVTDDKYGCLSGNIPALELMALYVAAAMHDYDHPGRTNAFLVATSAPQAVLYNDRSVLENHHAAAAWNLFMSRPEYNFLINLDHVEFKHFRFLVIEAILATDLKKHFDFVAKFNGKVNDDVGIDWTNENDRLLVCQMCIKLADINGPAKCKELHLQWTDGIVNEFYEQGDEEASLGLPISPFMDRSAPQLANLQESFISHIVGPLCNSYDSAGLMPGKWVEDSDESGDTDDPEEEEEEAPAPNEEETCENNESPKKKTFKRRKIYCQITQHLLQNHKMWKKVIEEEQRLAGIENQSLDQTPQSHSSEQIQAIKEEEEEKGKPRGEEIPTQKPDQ

Broadly, the IC50 is the concentration that inhibits the measured activity by half. A high value points to a need for much substance. `Cc1cc(=O)[nH]c2ccc(OCc3cccc(C(=O)N4CCC(O)CC4)c3)cc12`: the values for the IC50 in assay [1] and in [2] were 1350 nM and 910 nM, respectively.

On to `Cc1cc(=O)[nH]c2ccc(OCc3cccc(C(=O)N4CCC(C)CC4)c3)cc12`, for which the IC50 in assay [1] was 430 nM; in [2], 1610 nM.

Regarding `Cc1cc(=O)[nH]c2ccc(OCc3cccc(C(=O)N4CCCCC4)c3)cc12`, the IC50 in assay [1] was 660 nM; in assay [2] it was 1730 nM.

Consider `CCN1CCN(C(=O)c2cccc(COc3ccc4[nH]c(=O)cc(C)c4c3)c2)CC1`, for which the half-inhibitory concentration (IC50) was 1440 nM in [1] and 1930 nM in assay [2]. Also, the Ratio IC50 in assay [3] worked out at 25; in assay [4], 8. For the same compound, the Activity in assay [5] is 101%; in [6], 123%; in assay [7] it was 146%; in assay [8], 108%; in assay [9] it was 116%.

Regarding `Cc1cc(=O)[nH]c2ccc(OCc3cccc(C(=O)N4CCN(C)CC4)c3)cc12`, the results for the IC50 in [1] and in [2] were 1760 nM and 3510 nM, respectively. Also, the Ratio IC50 in assay [10] came out at 6; in assay [11], 4.

Consider `COc1ccc(C(=O)N2CCN(c3ccc4c(c3)CCC(=O)N4)CC2)cc1OC` [VESNARINONE], for which the IC50 in assay [1] amounted to 10700 nM; in assay [2], 13200 nM. Further, the Activity is 102% in assay [12]; 121% in assay [13]; 141% in assay [14]; 103% in [15]; 109% in [16]; 114% in assay [17].

`Cc1cc(=O)[nH]c2ccc(OCc3cccc(C(=O)N4CCOCC4)c3)cc12`: the results for the IC50 in assay [1] and in assay [2] were 1340 nM and 1540 nM, respectively.

As for `Cc1cc(=O)[nH]c2ccc(OCc3cccc(C(=O)N4CCN(CCO)CC4)c3)cc12`, the IC50 in assay [1] stood at 1650 nM; in [2], 2800 nM.

For `Cc1cc(=O)[nH]c2ccc(OCc3cccc(C(=O)N4CCCC4)c3)cc12`, the results for the IC50 in assay [1] and in assay [2] were 640 nM and 1200 nM, respectively.

On to `Cc1cc(=O)[nH]c2ccc(OCc3cccc(C(=O)N4CCC(C(=O)O)CC4)c3)cc12`, for which the figures for the IC50 in assay [1] and in assay [2] were 840 nM and 1280 nM, respectively.

On to `Cc1cc(=O)[nH]c2ccc(OCc3cccc(C(=O)N4CCC(=O)CC4)c3)cc12`, for which the IC50 in assay [1] came out at 1260 nM; in assay [2], 1140 nM.
